# Measured values taken from ChEMBL document CHEMBL4689842, “EUbOPEN Chemogenomics Library wave 1” (2021).
# Several values for one entry are separate records, joined by “and”; a condition that tells them apart may be missing. Equal values may be shown once.
# Tested on: Fibroblast
# Test: Multiplex assay against human fibroblast
# Type: toxicity, cell-based
# Summary of the method: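 Values for tubulin, mitochondrial-mass and membrane-permeability phenotypes are per cents of cells with healthy nuclei. These cells were identified by CellPathfinder machine-learning gating of live cells that had been stained at seeding with Hoechst33342, BioTracker Green Microtubule Cytoskeleton Dye, MitoTracker Red and Annexin V Alexa Fluor 680 and imaged on a CQ1 microscope at 37°C and 5% CO2 after compound addition. The gating first set Hoechst high-intensity objects apart from normal cells, then split normal cells into healthy, pyknosed or fragmented nuclei, and pyknosed cells into mitotic or apoptotic.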
# [1] = 12 h, 1 µM, compound concentration 1 uM, replicate 1
# [2] = 12 h, 1 µM, compound concentration 1 uM, replicate 2
# [3] = 12 h, 10 µM, compound concentration 10 uM, replicate 1
# [4] = 12 h, 10 µM, compound concentration 10 uM, replicate 2
# [5] = 24 h, 1 µM, compound concentration 1 uM, replicate 1
# [6] = 24 h, 1 µM, compound concentration 1 uM, replicate 2
# [7] = 24 h, 10 µM, compound concentration 10 uM, replicate 1
# [8] = 24 h, 10 µM, compound concentration 10 uM, replicate 2
compound,measurement,setting,value
CC[C@@]1(O)C(=O)OCc2c1cc1n(c2=O)Cc2cc3ccccc3nc2-1 [CAMPTOTHECIN],Population Apoptotic (%),[1],68% and 80%
same,Population Fragmented Nuclei (%),[1],42% and 41% and 43%
same,Population Healthy Nuclei (%),[1],49% and 43% and 37%
same,Population Membrane Permeable-Phenotype (%),[1],10% and 7% and 5%
same,Population Mitochondria Different-Phenotype (%),[1],3% and 9% and 7%
same,Population Mitotic Cells (%),[1],31% and 20% and 19%
same,Population Normal (%),[1],84% and 52% and 47%
same,Population Pyknosed Nuclei (%),[1],8% and 15% and 19%
same,Total Cell Count,[1],256 and 440 and 382
same,Population Fragmented Nuclei (%),[2],64% and 80%
same,Population Healthy Nuclei (%),[2],32% and 19% and 34%
same,Population Hoechst High Intensity Objects (%),[2],37% and 59% and 67%
same,Population Membrane Permeable-Phenotype (%),[2],15% and 16% and 6%
same,Population Mitochondria Different-Phenotype (%),[2],10% and 12% and 30%
same,Population Normal (%),[2],62% and 40% and 32%
same,Population Pyknosed Nuclei (%),[2],3% and 0% and 1%
same,Population Tubulin-Different-Phenotype (%),[2],21% and 28% and 24%
same,Population Apoptotic (%),[3],87%
same,Population Fragmented Nuclei (%),[3],34%
same,Population Healthy Nuclei (%),[3],43%
same,Population Hoechst High Intensity Objects (%),[3],27%
same,Population Membrane Permeable-Phenotype (%),[3],3%
same,Population Mitochondria Different-Phenotype (%),[3],11%
same,Population Mitotic Cells (%),[3],12%
same,Population Normal (%),[3],72%
same,Population Pyknosed Nuclei (%),[3],21%
same,Population Tubulin-Different-Phenotype (%),[3],9%
same,Total Cell Count,[3],198
same,Population Apoptotic (%),[4],50%
same,Population Fragmented Nuclei (%),[4],65%
same,Population Healthy Nuclei (%),[4],30%
same,Population Hoechst High Intensity Objects (%),[4],41%
same,Population Membrane Permeable-Phenotype (%),[4],7%
same,Population Mitochondria Different-Phenotype (%),[4],7%
same,Population Mitotic Cells (%),[4],50%
same,Population Normal (%),[4],58%
same,Population Pyknosed Nuclei (%),[4],4%
same,Population Tubulin-Different-Phenotype (%),[4],7%
same,Total Cell Count,[4],74
same,Population Apoptotic (%),[5],78% and 72% and 90%
same,Population Fragmented Nuclei (%),[5],39% and 40% and 34%
same,Population Healthy Nuclei (%),[5],48% and 43% and 55%
same,Population Membrane Permeable-Phenotype (%),[5],10% and 4% and 6%
same,Population Mitochondria Different-Phenotype (%),[5],7% and 15% and 8%
same,Population Mitotic Cells (%),[5],21% and 27% and 9%
same,Population Normal (%),[5],54% and 49% and 89%
same,Population Pyknosed Nuclei (%),[5],12% and 16% and 10%
same,Population Tubulin-Different-Phenotype (%),[5],16% and 11% and 12%
same,Total Cell Count,[5],414 and 405 and 222
same,Population Fragmented Nuclei (%),[6],57% and 80% and 66%
same,Population Healthy Nuclei (%),[6],40% and 18% and 32%
same,Population Hoechst High Intensity Objects (%),[6],44% and 56% and 68%
same,Population Membrane Permeable-Phenotype (%),[6],15% and 16% and 0%
same,Population Mitochondria Different-Phenotype (%),[6],25% and 16% and 28%
same,Population Normal (%),[6],55% and 43% and 31%
same,Population Pyknosed Nuclei (%),[6],2% and 1%
same,Population Tubulin-Different-Phenotype (%),[6],20% and 29% and 36%
same,Population Apoptotic (%),[7],85%
same,Population Fragmented Nuclei (%),[7],34%
same,Population Healthy Nuclei (%),[7],45%
same,Population Hoechst High Intensity Objects (%),[7],28%
same,Population Membrane Permeable-Phenotype (%),[7],6%
same,Population Mitochondria Different-Phenotype (%),[7],9%
same,Population Mitotic Cells (%),[7],14%
same,Population Normal (%),[7],71%
same,Population Pyknosed Nuclei (%),[7],19%
same,Population Tubulin-Different-Phenotype (%),[7],7%
same,Total Cell Count,[7],201
same,Population Apoptotic (%),[8],100%
same,Population Fragmented Nuclei (%),[8],65%
same,Population Healthy Nuclei (%),[8],31%
same,Population Hoechst High Intensity Objects (%),[8],42%
same,Population Membrane Permeable-Phenotype (%),[8],0%
same,Population Mitochondria Different-Phenotype (%),[8],0%
same,Population Mitotic Cells (%),[8],0%
same,Population Normal (%),[8],57%
same,Population Pyknosed Nuclei (%),[8],2%
same,Total Cell Count,[8],77
